The target in assay [1] is T1, Cholecystokinin receptor type A (Rattus norvegicus, UniProt P30551).
T1 sequence (P30551 whole entry): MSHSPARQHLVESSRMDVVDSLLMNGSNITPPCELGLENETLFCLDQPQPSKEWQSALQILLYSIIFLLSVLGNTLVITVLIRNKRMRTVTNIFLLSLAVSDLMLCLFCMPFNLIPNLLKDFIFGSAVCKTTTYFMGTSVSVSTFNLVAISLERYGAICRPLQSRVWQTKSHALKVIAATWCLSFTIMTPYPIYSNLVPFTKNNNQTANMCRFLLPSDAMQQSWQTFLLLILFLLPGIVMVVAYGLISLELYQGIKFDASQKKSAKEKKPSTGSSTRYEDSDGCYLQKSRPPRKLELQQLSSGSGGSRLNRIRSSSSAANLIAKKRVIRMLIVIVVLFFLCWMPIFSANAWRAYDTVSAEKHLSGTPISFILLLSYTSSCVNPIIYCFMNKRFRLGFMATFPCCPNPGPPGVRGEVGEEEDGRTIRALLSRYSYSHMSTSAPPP
Nature of the assay: In vitro inhibition of [3H]propionyl-CCK-8 binding to rat pancreatic membranes at Cholecystokinin type A receptor. The class given is cell membranes, Membrane. The essentials: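 Rat pancreas homogenized in Pipes-HCl pH 6.5 with 30 mM MgCl2 and spun twice (50000g, 10 min, 4 °C). Membranes (0.2 mg protein/tube) incubated with 0.5 nM [3H]pCCK-8 in the same buffer plus bacitracin and soybean trypsin inhibitor (0.2 mg/mL each), 120 min at 25 °C. Nonspecific binding defined with 1 μM CCK-8. Seven concentrations in duplicate, ≥3 experiments, mean ± SEM.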

Assay [2] addresses T2, Gastrin/cholecystokinin type B receptor (Rattus norvegicus, UniProt P30553).
T2 sequence (P30553 whole entry): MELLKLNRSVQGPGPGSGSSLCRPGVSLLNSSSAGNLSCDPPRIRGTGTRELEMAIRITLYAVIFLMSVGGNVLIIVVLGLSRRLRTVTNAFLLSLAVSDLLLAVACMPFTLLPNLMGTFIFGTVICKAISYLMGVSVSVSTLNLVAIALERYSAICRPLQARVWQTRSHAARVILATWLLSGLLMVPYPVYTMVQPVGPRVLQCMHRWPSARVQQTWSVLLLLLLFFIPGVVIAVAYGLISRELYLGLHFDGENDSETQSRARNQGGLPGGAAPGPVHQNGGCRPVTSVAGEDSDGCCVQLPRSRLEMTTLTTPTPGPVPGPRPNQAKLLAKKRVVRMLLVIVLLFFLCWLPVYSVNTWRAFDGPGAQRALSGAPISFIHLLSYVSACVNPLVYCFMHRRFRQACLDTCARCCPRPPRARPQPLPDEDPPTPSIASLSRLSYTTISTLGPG
Nature of the assay: In vitro inhibition of [3H]propionyl-CCK-8 binding to rat cerebral cortex membranes at Cholecystokinin type B receptor. It is filed as cell membranes, Membrane. In outline: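 Rat cerebral cortex homogenized in 50 mM Tris-HCl pH 7.4 with 5 mM MgCl2 and spun twice (100000g, 35 min, 4 °C). Membranes (0.45 mg protein/tube) incubated with 1 nM [3H]pCCK-8 in the same buffer plus bacitracin 0.2 mg/mL, 60 min at 25 °C. Nonspecific binding defined with 1 μM CCK-8. Seven test concentrations in duplicate, at least three experiments, mean ± SEM.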

For the next assay, the species on record is Rattus norvegicus. Kind of assay: Inhibition of CCK-8-stimulated amylase release from pancreatic acinar cells. The class given is functional, cell-based. In outline: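 Pancreatic acini prepared by collagenase digestion (70 U/mL, three 10-min incubations at 37 °C under O2). Acini incubated 30 min at 37 °C under pure O2 with agitation. Amylase release was stimulated by 0.1 nM CCK-8 and expressed as percent of acinar amylase released. Percent inhibition was calculated across increasing drug concentrations, and IC50 is given with a range.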

Bounds are passed on as bounds.

With `COC(=O)C[C@H](Cc1ccccc1)NC(=O)[C@H]1Cc2c([nH]c3ccccc23)[C@@H]2C[C@@H](NC(=O)OCc3ccccc3)C(=O)N12`, the IC50 in assay [1] was above 1000 nM; in assay [2], above 10000 nM.
Taken in the same sequence, the figures for `O=C(N[C@H]1C[C@@H]2c3[nH]c4ccccc4c3C[C@@H](C(=O)N[C@H](Cc3ccccc3)C(=O)O)N2C1=O)OCc1ccccc1` were 54.6 nM and above 10000 nM.
Consider `O=C(N[C@@H]1C[C@H]2c3[nH]c4ccccc4c3C[C@H](C(=O)N[C@H](Cc3ccccc3)C(=O)O)N2C1=O)OCc1ccccc1`, for which the results for the IC50 in assay [1] and in assay [2] were above 1000 nM and 3720 nM, respectively.
Taken in the same sequence, the figures for `COC(=O)[C@H](Cc1ccccc1)NC(=O)[C@@H]1Cc2c([nH]c3ccccc23)[C@H]2C[C@H](NC(=O)OCc3ccccc3)C(=O)N21` were 47.5 nM and above 10000 nM.
In the case of `O=C(N[C@@H]1C[C@H]2c3[nH]c4ccccc4c3C[C@H](C(=O)N[C@@H](Cc3ccccc3)C(=O)O)N2C1=O)OCc1ccccc1`, the values for the IC50 (in assay [1]; in the assay listed under Rattus norvegicus; in assay [2]) were 1.73 nM, 1.2 nM and 202 nM, respectively.
Turning to `O=C(O)C[C@H](Cc1ccccc1)NC(=O)[C@H]1Cc2c([nH]c3ccccc23)[C@@H]2C[C@@H](NC(=O)OCc3ccccc3)C(=O)N12`, the IC50 in assay [1] was 97.8 nM; in assay [2], above 10000 nM.
Taken in the same sequence, the figures for `COC(=O)[C@@H](Cc1ccccc1)NC(=O)[C@@H]1Cc2c([nH]c3ccccc23)[C@H]2C[C@H](NC(=O)OCc3ccccc3)C(=O)N21` were above 1000 nM and above 10000 nM.
As to `O=C(N[C@H]1C[C@@H]2c3[nH]c4ccccc4c3C[C@@H](C(=O)N[C@@H](Cc3ccccc3)C(=O)O)N2C1=O)OCc1ccccc1`, the IC50 in assay [1] is 4.7 nM; in the assay listed under Rattus norvegicus, 6 nM; in assay [2], above 10000 nM.
The molecule `O=C(O)C[C@H](Cc1ccccc1)NC(=O)[C@@H]1Cc2c([nH]c3ccccc23)[C@H]2C[C@H](NC(=O)OCc3ccccc3)C(=O)N21` gave an IC50 in assay [2] above 10000 nM.
As for `NC(=O)[C@H](Cc1ccccc1)NC(=O)[C@@H]1Cc2c([nH]c3ccccc23)[C@H]2C[C@H](NC(=O)OCc3ccccc3)C(=O)N21`, the IC50 in assay [1] was above 1000 nM; in assay [2], above 10000 nM.
With `COC(=O)[C@@H](Cc1ccccc1)NC(=O)[C@H]1Cc2c([nH]c3ccccc23)[C@@H]2C[C@@H](NC(=O)OCc3ccccc3)C(=O)N12`, the figures for the IC50 in assay [1] and in assay [2] were above 1000 nM and above 10000 nM, respectively.
Taken in the same sequence, the figures for `COC(=O)[C@H](Cc1ccccc1)NC(=O)[C@H]1Cc2c([nH]c3ccccc23)[C@@H]2C[C@@H](NC(=O)OCc3ccccc3)C(=O)N12` were 450 nM and 5630 nM.
In the case of `O=C(O)C[C@@H](Cc1ccccc1)NC(=O)[C@H]1Cc2c([nH]c3ccccc23)[C@@H]2C[C@@H](NC(=O)OCc3ccccc3)C(=O)N12`, the IC50 in assay [1] was above 1000 nM; in assay [2] it was above 10000 nM.
`O=C(O)C[C@@H](Cc1ccccc1)NC(=O)[C@@H]1Cc2c([nH]c3ccccc23)[C@H]2C[C@H](NC(=O)OCc3ccccc3)C(=O)N21` showed an IC50 in assay [2] of 2700 nM.
Regarding `NC(=O)[C@@H](Cc1ccccc1)NC(=O)[C@@H]1Cc2c([nH]c3ccccc23)[C@H]2C[C@H](NC(=O)OCc3ccccc3)C(=O)N21`, the IC50 in assay [1] is above 1000 nM; in assay [2], above 10000 nM.
As to `COC(=O)C[C@@H](Cc1ccccc1)NC(=O)[C@H]1Cc2c([nH]c3ccccc23)[C@@H]2C[C@@H](NC(=O)OCc3ccccc3)C(=O)N12`, the IC50 in assay [1] was above 1000 nM; in assay [2] it was 4910 nM.
As to `CN1C(=O)[C@@H](NC(=O)c2cc3ccccc3[nH]2)N=C(c2ccccc2)c2ccccc21` [DEVAZEPIDE], the IC50 in the assay filed under Rattus norvegicus was 2.5 nM.

In general, IC50 refers to the point on the concentration scale where inhibition reaches its midpoint. Read a low IC50 as greater potency.

For the origin of these results see ChEMBL document CHEMBL1133683, “beta-Turned dipeptoids as potent and selective CCK(1) receptor antagonists” (J Med Chem, 2000).
